The results in this text go back to ChEMBL document CHEMBL2016450, “Design, synthesis, and biological evaluation of chalcone oxime derivatives as potential immunosuppressive agents” (Bioorg Med Chem Lett, 2012).

Calls of active or inactive are those of the source. No cut-off for these calls is given here.

Test system in the first series: not listed separately
In words: Induction of apoptosis in anti-CD-3/[…] co-stimulated Balb/c mouse lymph node cells assessed as apoptotic cells at 10 ug/ml after 24 hrs by annexin V/PI staining-based flow cytometric analysis. Format: functional. In short, it runs like this: (§1)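 Lymph node cells isolated from naïve mice were cultured with anti-CD3/anti-CD28 plus compound at 10, 20 or 40 µg/mL for 24 h. Cells were stained with Annexin V-FITC/PI and apoptotic cells were counted by flow cytometry.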
As to `COc1ccc(/C=C/C(=N\O)c2ccc(OC)cc2)cc1`, the Activity is on record as 25.83%.

For the compound `COc1ccc(C(/C=C/c2ccc(Br)cc2)=N/O)cc1`, the Activity amounted to 22.71%.

Test system in the next series: not listed separately
In words: Immunosuppressive activity in anti-CD3/[…] co-stimulated Balb/c mouse lymph node cells assessed as inhibition of cell proliferation after 72 hrs by ELISA. Format: functional. In short, it runs like this: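 Lymph node cells co-stimulated with anti-CD3/anti-CD28. The IC50 is the concentration inhibiting proliferation by 50% relative to control values. Cyclosporin A served as the reference control.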
Turning to `COc1ccc(C(/C=C/c2ccc(F)cc2)=N/O)cc1`, the IC50 came out at 11 µM.

As to `COc1ccc(C(=O)/C=C/c2ccc(Br)cc2)cc1`, the IC50 was determined as 25.1 µM.

`Cc1ccc(C(/C=C/c2ccc(Cl)cc2)=N/O)cc1`: the IC50 came out at 11.6 µM.

For `COc1ccc(/C=C/C(=O)c2ccc(OC)cc2)cc1` [4,4'-DIMETHOXYCHALCONE], the IC50 amounted to 23.6 µM.

In the case of `O/N=C(\C=C\c1ccc(Cl)cc1)c1ccc(F)cc1`, the IC50 was 10.9 µM.

In the case of `Cc1ccc(C(/C=C/c2ccc(Br)cc2)=N/O)cc1`, the IC50 was 11.6 µM.

Regarding `O/N=C(\C=C\c1ccc(Cl)cc1)c1ccc(Br)cc1`, the IC50 came to 14.7 µM.

In the case of `COc1ccc(/C=C/C(=N\O)c2ccc(OC)cc2)cc1`, the IC50 was determined as 12.3 µM.

Regarding `COc1ccc(C(/C=C/c2ccc(Cl)cc2Cl)=N/O)cc1`, the IC50 was found to be 11.2 µM.

In the case of `COc1ccc(/C=C/C(=N\O)c2ccc(C)cc2)cc1`, the IC50 was found to be 6.24 µM.

For `O/N=C(\C=C\c1cccs1)c1ccc(Cl)cc1`, the IC50 stood at 9.59 µM.

`COc1ccc(C(/C=C/c2ccc(Br)cc2)=N/O)cc1`: the IC50 is 13.9 µM.

On to `COc1ccc(/C=C/C(=N\O)c2ccc(Cl)cc2)cc1`, for which the IC50 amounted to 5.85 µM.

For the compound `O/N=C(\C=C\c1ccc(F)cc1)c1ccc(Cl)cc1`, the half-inhibitory concentration (IC50) turned out to be 10.6 µM.

For `O/N=C(\C=C\c1cccs1)c1ccc(Br)cc1`, the IC50 was found to be 11.2 µM.

For `COc1ccc(C(/C=C/c2ccc(Cl)cc2)=N/O)cc1`, the IC50 stood at 11.5 µM.

Consider `O/N=C(\C=C\c1ccc(Cl)c(Cl)c1)c1ccc(Br)cc1`, for which the 50% inhibitory concentration (IC50) is less than 5 µM.

Turning to `Cc1ccc(C(/C=C/c2ccc(F)cc2)=N/O)cc1`, the IC50 was found to be 11.2 µM.

Consider `COc1ccc(C(/C=C/c2ccccc2)=N/O)cc1`, for which the IC50 worked out at 11.8 µM.

Regarding `O/N=C(\C=C\c1ccc(Cl)cc1)c1ccc(Cl)cc1`, the IC50 is 9.15 µM.

`COc1ccc(C(/C=C/c2cccs2)=N/O)cc1`: the IC50 came to 8.49 µM.

Regarding `O/N=C(\C=C\c1ccc(F)cc1)c1ccc(Br)cc1`, the IC50 is 13.3 µM.

With `COc1ccc(/C=C/C(=N\O)c2ccc(Br)cc2)cc1`, the IC50 is less than 5 µM.

In the case of `Cc1ccc(C(/C=C/c2ccc(Cl)c(Cl)c2)=N/O)cc1`, the IC50 worked out at 6.34 µM.

Test system in another series: not listed separately
In words: Cytotoxicity against Balb/c mouse lymph node cells after 48 hrs by MTT assay. Format: cell-based. In short, it runs like this: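 Naïve lymph node cells; the CC50 is the concentration giving 50% cell survival. Cyclosporin A served as the reference control.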
In turn, `COc1ccc(C(/C=C/c2ccc(F)cc2)=N/O)cc1` registered a 50% cytotoxic concentration (CC50) at 48 h of 13.5 µM.

As to `COc1ccc(C(=O)/C=C/c2ccc(Br)cc2)cc1`, the CC50 at 48 h worked out at 93.7 µM.

For `Cc1ccc(C(/C=C/c2ccc(Cl)cc2)=N/O)cc1`, the midpoint of cytotoxicity, the CC50 at 48 h, lay at 21.3 µM.

In turn, `COc1ccc(/C=C/C(=O)c2ccc(OC)cc2)cc1` [4,4'-DIMETHOXYCHALCONE] registered a CC50 at 48 h of 1790 µM.

The compound `O/N=C(\C=C\c1ccc(Cl)cc1)c1ccc(F)cc1` gave a CC50 at 48 h of 14.8 µM.

In the case of `Cc1ccc(C(/C=C/c2ccc(Br)cc2)=N/O)cc1`, half-maximal cytotoxicity (CC50 at 48 h) was put at 34.2 µM.

`O/N=C(\C=C\c1ccc(Cl)cc1)c1ccc(Br)cc1` returned a CC50 at 48 h of 24.7 µM.

For the compound `COc1ccc(/C=C/C(=N\O)c2ccc(OC)cc2)cc1`, the midpoint of cytotoxicity, the CC50 at 48 h, lay at 2170 µM.

Regarding `COc1ccc(C(/C=C/c2ccc(Cl)cc2Cl)=N/O)cc1`, the midpoint of cytotoxicity, the CC50 at 48 h, lay at 25 µM.

Consider `COc1ccc(/C=C/C(=N\O)c2ccc(C)cc2)cc1`, for which the CC50 at 48 h turned out to be 117 µM.

For `O/N=C(\C=C\c1cccs1)c1ccc(Cl)cc1`, the CC50 at 48 h was 11.8 µM.

`COc1ccc(C(/C=C/c2ccc(Br)cc2)=N/O)cc1`: the CC50 at 48 h is 737 µM.

`COc1ccc(/C=C/C(=N\O)c2ccc(Cl)cc2)cc1` gave a CC50 at 48 h of 24.3 µM.

With `O/N=C(\C=C\c1ccc(F)cc1)c1ccc(Cl)cc1`, it took 11.5 µM to reach half-maximal cytotoxicity (CC50 at 48 h).

In the case of `O/N=C(\C=C\c1cccs1)c1ccc(Br)cc1`, the CC50 at 48 h came out at 15.3 µM.

As to `COc1ccc(C(/C=C/c2ccc(Cl)cc2)=N/O)cc1`, the cytotoxic concentration (CC50) at 48 h is 291 µM.

`O/N=C(\C=C\c1ccc(Cl)c(Cl)c1)c1ccc(Br)cc1` gave a CC50 at 48 h of less than 5 µM.

`Cc1ccc(C(/C=C/c2ccc(F)cc2)=N/O)cc1` showed a CC50 at 48 h of 13.2 µM.

In the case of `COc1ccc(C(/C=C/c2ccccc2)=N/O)cc1`, half-maximal cytotoxicity (CC50 at 48 h) was put at 28.6 µM.

`O/N=C(\C=C\c1ccc(Cl)cc1)c1ccc(Cl)cc1` displayed a CC50 at 48 h of 14.1 µM.

Consider `COc1ccc(C(/C=C/c2cccs2)=N/O)cc1`, for which it took 10.6 µM to reach half-maximal cytotoxicity (CC50 at 48 h).

Take `O/N=C(\C=C\c1ccc(F)cc1)c1ccc(Br)cc1`: the CC50 at 48 h is 20.3 µM.

`COc1ccc(/C=C/C(=N\O)c2ccc(Br)cc2)cc1` registered a CC50 at 48 h of 23.7 µM.

In turn, `Cc1ccc(C(/C=C/c2ccc(Cl)c(Cl)c2)=N/O)cc1` yielded a CC50 at 48 h of 14.7 µM.

Test system in the next series: not listed separately
In words: Selectivity index, ratio of CC50 for Balb/c mouse lymph node cells to IC50 for anti-CD3/[…] co-stimulated mouse Balb/c mouse lymph node cells. Format: functional. In short, it runs like this:
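The selectivity index is CC50 on unstimulated lymph node cells divided by IC50 for proliferation of anti-CD3/anti-CD28 co-stimulated lymph node cells, both relative to control values.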
Regarding `COc1ccc(C(/C=C/c2ccc(F)cc2)=N/O)cc1`, the “Ratio CC50/IC50” value is 1.23.

On to `COc1ccc(C(=O)/C=C/c2ccc(Br)cc2)cc1`, for which the “Ratio CC50/IC50” value was 3.73.

On to `Cc1ccc(C(/C=C/c2ccc(Cl)cc2)=N/O)cc1`, for which the “Ratio CC50/IC50” value was determined as 1.84.

Consider `COc1ccc(/C=C/C(=O)c2ccc(OC)cc2)cc1` [4,4'-DIMETHOXYCHALCONE], for which the “Ratio CC50/IC50” value was determined as 75.98.

On to `O/N=C(\C=C\c1ccc(Cl)cc1)c1ccc(F)cc1`, for which the “Ratio CC50/IC50” value is reported as 1.36.

In the case of `Cc1ccc(C(/C=C/c2ccc(Br)cc2)=N/O)cc1`, the “Ratio CC50/IC50” value worked out at 2.94.

For the compound `O/N=C(\C=C\c1ccc(Cl)cc1)c1ccc(Br)cc1`, the “Ratio CC50/IC50” value is 1.68.

For `COc1ccc(/C=C/C(=N\O)c2ccc(OC)cc2)cc1`, the “Ratio CC50/IC50” value stood at 176.69.

As to `COc1ccc(C(/C=C/c2ccc(Cl)cc2Cl)=N/O)cc1`, the “Ratio CC50/IC50” value worked out at 2.24.

Take `COc1ccc(/C=C/C(=N\O)c2ccc(C)cc2)cc1`: the “Ratio CC50/IC50” value was 18.82.

For `O/N=C(\C=C\c1cccs1)c1ccc(Cl)cc1`, the “Ratio CC50/IC50” value is 1.23.

Regarding `COc1ccc(C(/C=C/c2ccc(Br)cc2)=N/O)cc1`, the “Ratio CC50/IC50” value came out at 52.93.

For `COc1ccc(/C=C/C(=N\O)c2ccc(Cl)cc2)cc1`, the “Ratio CC50/IC50” value is 4.16.

On to `O/N=C(\C=C\c1ccc(F)cc1)c1ccc(Cl)cc1`, for which the “Ratio CC50/IC50” value worked out at 1.08.

On to `O/N=C(\C=C\c1cccs1)c1ccc(Br)cc1`, for which the “Ratio CC50/IC50” value is given as 1.38.

`COc1ccc(C(/C=C/c2ccc(Cl)cc2)=N/O)cc1`: the “Ratio CC50/IC50” value amounted to 25.31.

Take `Cc1ccc(C(/C=C/c2ccc(F)cc2)=N/O)cc1`: the “Ratio CC50/IC50” value came out at 1.17.

As to `COc1ccc(C(/C=C/c2ccccc2)=N/O)cc1`, the “Ratio CC50/IC50” value is recorded as 2.42.

In the case of `O/N=C(\C=C\c1ccc(Cl)cc1)c1ccc(Cl)cc1`, the “Ratio CC50/IC50” value was determined as 1.54.

In the case of `COc1ccc(C(/C=C/c2cccs2)=N/O)cc1`, the “Ratio CC50/IC50” value turned out to be 1.25.

For `O/N=C(\C=C\c1ccc(F)cc1)c1ccc(Br)cc1`, the “Ratio CC50/IC50” value came to 1.53.

In the case of `COc1ccc(/C=C/C(=N\O)c2ccc(Br)cc2)cc1`, the “Ratio CC50/IC50” value is recorded as more than 4.75.

With `Cc1ccc(C(/C=C/c2ccc(Cl)c(Cl)c2)=N/O)cc1`, the “Ratio CC50/IC50” value stood at 2.32.

The species entered for a further series is Mus musculus. In words: Induction of apoptosis in anti-CD-3/[…] co-stimulated Balb/c mouse lymph node cells assessed as PARP cleavage at 10 to 40 ug/ml after 24 hrs by Western blot analysis. Format: functional.
Regarding `COc1ccc(/C=C/C(=N\O)c2ccc(OC)cc2)cc1`, the result was Active.

For the next series, the species on record is Mus musculus. In words: Induction of apoptosis in anti-CD-3/[…] co-stimulated Balb/c mouse lymph node cells assessed as caspase 3 cleavage product p17 formation after 24 hrs by Western blot analysis. Format: functional. In short, it runs like this:
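Anti-CD3/anti-CD28 co-stimulated lymph node cells were treated with compound across a dose series. Lysates were probed by Western blot with an anti-cleaved caspase-3 antibody that recognises the p17 cleavage fragment.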
Regarding `COc1ccc(/C=C/C(=N\O)c2ccc(OC)cc2)cc1`, the Activity result is “Dose-dependent effect”.

As for `COc1ccc(C(/C=C/c2ccc(Br)cc2)=N/O)cc1`, the Activity entry is “Dose-dependent effect”.

Test system in another series: not listed separately
The experiment in a line: Induction of apoptosis in anti-CD-3/[…] co-stimulated Balb/c mouse lymph node cells assessed as apoptotic cells at 20 ug/ml after 24 hrs by annexin V/PI staining-based flow cytometric analysis. Format: functional. In short, it runs like this: as §1
As to `COc1ccc(/C=C/C(=N\O)c2ccc(OC)cc2)cc1`, the Activity stood at 34.05%.

For the compound `COc1ccc(C(/C=C/c2ccc(Br)cc2)=N/O)cc1`, the Activity is 32.25%.

Test system in another series: not listed separately
In words: Induction of apoptosis in anti-CD-3/[…] co-stimulated Balb/c mouse lymph node cells assessed as apoptotic cells at 40 ug/ml after 24 hrs by annexin V/PI staining-based flow cytometric analysis. Format: functional. In short, it runs like this:
as §1
Regarding `COc1ccc(/C=C/C(=N\O)c2ccc(OC)cc2)cc1`, the Activity worked out at 96.46%.

As for `COc1ccc(C(/C=C/c2ccc(Br)cc2)=N/O)cc1`, the Activity is on record as 40.63%.

A further series is filed under the species Mus musculus. The experiment in a line: Induction of apoptosis in anti-CD-3/[…] co-stimulated Balb/c mouse lymph node cells assessed as apoptotic cells after 24 hrs by annexin V/PI staining-based flow cytometric analysis. Format: functional. In short, it runs like this:
as §1
For the compound `COc1ccc(/C=C/C(=N\O)c2ccc(OC)cc2)cc1`, the Activity entry is “Dose-dependent effect”.

Take `COc1ccc(C(/C=C/c2ccc(Br)cc2)=N/O)cc1`: the Activity result is “Dose-dependent effect”.
